For series [1], the system named is Calu-6. The series is described as follows: Inhibition of His-tagged Frataxin (unknown origin)/Ubiquitin interaction expressed in human Calu6 cells assessed as increase in frataxin (1-210) precursor level at 10 uM after 18 hrs by Western blotting analysis. In kind it is cell-based. In short, it runs like this: (§1)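 Calu-6 cells (DMEM with glutamax, 10% FBS) transiently transfected with His-frataxin. From 24 h post-transfection, treated with 10 µM proteasome inhibitor for 18 h or 50 µM compound for 3 days. Extracts (50 µg) resolved on 15% SDS gels and immunoblotted with anti-frataxin using ECL detection. Band levels quantified by PhosphorImager and normalized to tubulin. Three independent experiments.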
Background: A western blot detects proteins with antibodies after separation by electrophoresis.

The nature of series [2]: (§2) Inhibition of human His-tagged Frataxin/GST-tagged mono ubiquitin interaction expressed in human Calu6 cells after 3 days by GST pull down-based Western blot analysis. In kind it is cell-based. The following applies: calu-6. In short, it runs like this:
(§3)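 Calu-6 cells transfected with His-frataxin or His-K147R. From 24 h post-transfection, cells received 10 µM MG132 for 18 h, or compound for 3 days with MG132 added for the last 18 h. Lysate (500 µg) pulled down with 5 µg GST-monoUb or GST on GSH-sepharose, 4 h at 4 °C, pH 7.5 buffer. Eluates blotted with anti-His and quantified by densitometry as % of control. IC50 obtained by four-parameter logistic fit; at least three independent experiments.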

Series [3] concerns Calu-6. The series is described as §2. In kind it is cell-based. In short, it runs like this: as §3
Series [4] concerns Calu-6. The series is described as follows: Inhibition of human His-tagged Frataxin/Ubiquitin interaction expressed in human Calu6 cells assessed as increase in mature frataxin (81-210) level at 50 uM after 3 days by Western blotting analysis. It is filed as cell-based. In a few lines: as §1
The target of series [5] is T1, Frataxin, mitochondrial (Homo sapiens) (UniProt Q16595).
T1 sequence (whole entry): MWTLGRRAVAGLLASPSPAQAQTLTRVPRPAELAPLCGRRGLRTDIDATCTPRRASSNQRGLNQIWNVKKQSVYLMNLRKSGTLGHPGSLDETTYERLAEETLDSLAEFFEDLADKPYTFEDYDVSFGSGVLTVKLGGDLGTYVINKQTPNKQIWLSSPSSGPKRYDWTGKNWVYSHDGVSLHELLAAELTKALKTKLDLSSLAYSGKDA
Kind of series: Binding affinity to recombinant His-tagged frataxin (unknown origin) at 1 uM at 37 degC by UF-LC/MS analysis relative to control. In a few lines: (§4)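 His-frataxin recombinant protein (E. coli-expressed, Ni-NTA purified), 1 µM, incubated with ligand at 1 µM in 100 mM Tris-HCl pH 7.5, 50 mM KCl, 5 mM MgCl2, DMSO ≤2%, for 60 min at 25 or 37 °C. Unbound ligand removed by ultrafiltration and washing. Bound ligand dissociated in methanol and quantified by LC/MS (ESI positive). Ratio of peak area with active vs heat-denatured (90 °C, 1 h) protein. Duplicate assays, each analyzed twice.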

The target of series [6] is T1, Frataxin, mitochondrial (Homo sapiens). The series is described as follows: Binding affinity to recombinant His-tagged frataxin (unknown origin) at 1 uM at 25 degC by UF-LC/MS analysis relative to control. In a few lines: as §4
Series [7] deals with Calu-6. The series is described as follows: Inhibition of recombinant His-tagged Frataxin (unknown origin)/GST-tagged mono ubiquitin interaction expressed in human Calu6 cells assessed as presence of frataxin signal at 10 uM after 18 hrs by GST pull down-based Western blotting analysis. In kind it is cell-based. In short, it runs like this: as §3
Series [8] relates to Calu-6. Kind of series: Inhibition of His-tagged Frataxin (unknown origin)/HA-tagged Ubiquitin interaction expressed in human Calu6 cells assessed as accumulation of monoUB-tagged frataxin (1-210) precursor at 10 uM after 18 hrs by immunoprecipitation assay. It is filed as cell-based. In short, it runs like this: (§5)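 Calu-6 cells cotransfected with His-frataxin and HA-Ub, then treated with 10 µM MG132 for 18 h starting 24 h after transfection. Frataxin immunoprecipitated from 1.5 mg extract using anti-frataxin on protein A/G beads (4 °C, 12 h). Precipitates run on 12% SDS-PAGE and blotted with anti-Ub. Three independent experiments.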

The test system of series [9] is T2, Frataxin, mitochondrial (Homo sapiens), Q16595 [K147R].
T2 sequence (whole entry): T1 sequence (whole entry) with K147R
Kind of series: Inhibition of recombinant GST-tagged mono ubiquitin/His-tagged Frataxin K147R mutant (unknown origin) interaction expressed in human Calu6 cells assessed as presence of frataxin signal at 10 uM after 18 hrs by GST pull down-based Western blotting analysis. It is filed as cell-based. To be noted: Calu-6. In short, it runs like this: as §3

Series [10] concerns Calu-6. Kind of series: Inhibition of His6-tagged Frataxin (unknown origin)/HA-tagged Ubiquitin interaction expressed in human Calu6 cells assessed as accumulation of frataxin at 10 uM after 18 hrs by immunoprecipitation assay. In kind it is cell-based. In a few lines:
as §5

For series [11], the system named is Calu-6. The series is described as follows: Cytotoxicity against human Calu6 cells assessed as cell viability up to 100 uM. It is filed as cell-based.

Molecules are shown by their SMILES. Numbering of substitutions follows the chain as printed. pIC50: −log10 of the molar value. Calls of active or inactive are those of the source. The calls are words filed in the database; no cut-off is given here. Peptide text beside a SMILES is read from it. * marks the point of attachment. Cbz = O=C(OCc1ccccc1)*

The record followed here is ChEMBL document CHEMBL2321739, “Discovery of a novel small molecule inhibitor targeting the frataxin/ubiquitin interaction via structure-based virtual screening and bioassays” (J Med Chem, 2013).

For `CC(C)C[C@H](NC(=O)[C@H](Cc1ccccc1)NC(=O)c1cnccn1)B(O)O`, the inhibition entry in the series with Calu-6 [1] is “Active”.

For the compound `COc1ccc(C(c2cc3c(cc2O)OCO3)N2CCOCC2)cc1OC` (stereo not drawn), the negative-log IC50 (pIC50) in series [2] was 4.70. Besides, the inhibition result with Calu-6 [3] was “Dose-dependent effect”.

With `COc1cccc(C(c2cc3c(cc2O)OCO3)N2CCOCC2)c1OC` (racemic), the inhibition result in the series on Calu-6 [4] is “Active”.

As for `Oc1cc2c(cc1C(c1ccc(F)cc1)N1CCOCC1)OCO2` (stereo not drawn), the pIC50 in [2] was 4.17. Moreover, in the series with Calu-6 [3], the inhibition result is “Dose-dependent effect”.

In turn, `CN(C)c1ccc(C(c2cc3c(cc2O)OCO3)N2CCOCC2)cc1` (stereo not drawn) showed a negative logarithm of the IC50 (pIC50) in series [2] of 4.09. The inhibition result in the series with Calu-6 [3] was “Dose-dependent effect”.

For the compound `COc1cccc(C(c2cc3c(cc2O)OCO3)N2CCOCC2)c1OC` (single isomer, unassigned; (-)), in the series with Calu-6 [4], the inhibition result is “inactive”.

As to `COc1cccc(C(c2cc3c(cc2O)OCO3)N2CCOCC2)c1OC` (single isomer, unassigned; (+)) [listing 1 of 2 here], the results for the fold change (FC) in series [5] and in [6] were 3.32 and 3.7, respectively. Also, in the series on Calu-6 [4], the inhibition entry is “Active”. For the same compound, the inhibition entry in the series with Calu-6 [3] is “Dose-dependent effect”.

In the case of `Oc1ccccc1C(c1cc2c(cc1O)OCO2)N1CCOCC1` (stereo not drawn), the negative logarithm of the IC50 (pIC50) in [2] is 4.10. Besides, the inhibition entry in the series on Calu-6 [3] was “Dose-dependent effect”.

With `COc1ccc(C(c2cc3c(cc2O)OCO3)N2CCCC2)cc1` (stereo not drawn), the pIC50 in series [2] was 4.01. For the same compound, the inhibition result in the series on Calu-6 [3] was “Dose-dependent effect”.

On to `Oc1cc2c(cc1C(c1ccc(Cl)cc1)N1CCOCC1)OCO2` (stereo not drawn), for which, in series [2], the pIC50 was 4.17. In addition, the inhibition result in the series on Calu-6 [3] is “Dose-dependent effect”.

The compound `COc1cccc(C(c2cc3c(cc2O)OCO3)N2CCOCC2)c1O` (stereo not drawn) gave a negative-log IC50 (pIC50) in [2] of 4.54. Further, the inhibition result with Calu-6 [3] was “Dose-dependent effect”.

The compound `COc1ccc(C(c2cc3c(cc2O)OCO3)N2CCOCC2)c(OC)c1` (stereo not drawn) gave a negative logarithm of the IC50 (pIC50) in series [2] of 4.36. Besides, in the series with Calu-6 [3], the inhibition result was “Dose-dependent effect”.

Consider `COc1ccc(C(c2cc3c(cc2O)OCO3)N2CCCCC2)cc1` (stereo not drawn), for which the pIC50 in series [2] was 4.09. For the same compound, the inhibition entry in the series on Calu-6 [3] is “Dose-dependent effect”.

As to `CC(C)C[C@@H](C=O)NC(=O)[C@H](CC(C)C)NC(=O)[C@H](CC(C)C)NC(=O)OCc1ccccc1` (Cbz-Leu-Leu-Leu-aldehyde), the inhibition entry in the series on Calu-6 [7], in the series on Calu-6 [8], with Calu-6 [10] and with Calu-6 [1] was “Active” throughout. Moreover, the inhibition result in [9] is “inactive”.

Compound `COc1ccc(C(c2cc3c(cc2O)OCO3)N2CCOCC2)cc1` (stereo not drawn) showed a pIC50 in series [2] of 4.19. Also, in the series with Calu-6 [3], the inhibition entry is “Dose-dependent effect”.

Regarding `Oc1cc2c(cc1C(c1ccc3c(c1)OCO3)N1CCOCC1)OCO2` (stereo not drawn), the negative-log IC50 (pIC50) in series [2] was 4.15. Besides, the inhibition result in the series on Calu-6 [3] was “Dose-dependent effect”.

For `COc1cc(OC)c(C(c2cc3c(cc2O)OCO3)N2CCOCC2)c(OC)c1` (stereo not drawn), the pIC50 in series [2] is 4.28. For the same compound, the inhibition result in the series on Calu-6 [3] was “Dose-dependent effect”.

Consider `COc1cccc(C(c2cc3c(cc2O)OCO3)N2CCOCC2)c1OC` (single isomer, unassigned; (+)) [listing 2 of 2 here], for which, in the series with Calu-6 [11], the Activity result is given as “Non-toxic”. This compound also gave a negative logarithm of the IC50 (pIC50) in [2] of 4.35.

For orientation: pIC50 means the negative decadic logarithm of the IC50, by convention in mol/L.
